Activity data for ten compounds are collected here from ChEMBL document CHEMBL1122065, “Potential organ- or tumor-imaging agents. 22. Acyl-labeled cholesterol esters” (J Med Chem, 1982).

Conditions in all cases: in vivo
Series [1] relates to Rattus norvegicus. The experiment in a line: Distribution (percent dose/g of tissue) of radioactivity 24 hr after intravenous administration of [125I]-labeled compound in rat adrenal cortex. The format is ADME, organism-based. The procedure, abridged: (§1)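 Radioiodinated ester given IV to adult female Sprague–Dawley rats (200–300 g), 5–50 μCi per animal, 3–5 rats per compound. Rats killed by exsanguination under ether at 24 h. Organs blotted, large ones minced, weighed samples gamma-counted in well scintillation counter (84% efficiency). Value is % administered dose per g tissue, background-corrected; mean with SEM.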

In series [2] the test system is Rattus norvegicus. Put plainly: Distribution (percent dose/g of tissue) of radioactivity 24 hr after intravenous administration of [125I]-labeled compound in rat blood. Type of series: ADME, organism-based. The procedure, abridged: as §1
The test system of series [3] is Rattus norvegicus. The experiment in a line: Distribution (percent dose/g of tissue) of radioactivity 24 hr after intravenous administration of [125I]-labeled compound in rat liver. Type of series: ADME, organism-based. The method, boiled down:
as §1

Series [4] deals with Rattus norvegicus. Put plainly: Distribution (percent dose/g of tissue) of radioactivity 24 hr after intravenous administration of [125I]-labeled compound in rat lung. The format is ADME, organism-based. The method, boiled down: as §1
For series [5], the system named is Rattus norvegicus. Put plainly: Distribution (percent dose/g of tissue) of radioactivity 24 hr after intravenous administration of [125I]-labeled compound in rat ovary. Type of series: ADME, organism-based, Female gonad. The method, boiled down:
as §1

Series [6] has as its system Rattus norvegicus. The experiment in a line: Distribution (percent dose/g of tissue) of radioactivity 24 hr after intravenous administration of [125I]-labeled compound in rat plasma. Type of series: ADME, organism-based. The method, boiled down:
as §1

Series [7] has as its system Rattus norvegicus. Put plainly: Distribution (percent dose/g of tissue) of radioactivity 24 hr after intravenous administration of [125I]-labeled compound to rat spleen. Type of series: ADME, organism-based. The procedure, abridged: as §1
Series [8] deals with Rattus norvegicus. Put plainly: Distribution (percent dose/g of tissue) of radioactivity 24 hr after intravenous administration of [125I]-labeled compound to rat thyroid. Type of series: ADME, organism-based, Thyroid gland. The method, boiled down:
as §1

Series [9] relates to Rattus norvegicus. Put plainly: Distribution (percent dose/g of tissue) of radioactivity 24 hr after intravenous administration of [125I]-labeled compound in rat thyroid. The format is ADME, organism-based, Thyroid gland. The method, boiled down:
as §1

The test system of series [10] is Rattus norvegicus. Put plainly: Distribution (percent dose/g of tissue) of radioactivity 24 hr after intravenous administration of [125I]-labeled compound in rat heart. The format is ADME, organism-based. The method, boiled down: as §1
For series [11], the system named is Rattus norvegicus. Put plainly: Distribution (percent dose/g of tissue) of radioactivity 24 hr after intravenous administration of [125I]-labeled compound in rat spleen. Type of series: ADME, organism-based. The method, boiled down:
as §1

Series [12] concerns Rattus norvegicus. The experiment in a line: Distribution (percent dose/g of tissue) of radioactivity 24 hr after intravenous administration of [125I]-labeled compound to rat blood. Type of series: ADME, organism-based. The method, boiled down:
as §1

For `CC(C)CCCC(C)C1CCC2C3CC=C4CC(OC(=O)c5cc(I)cc(I)c5I)CCC4(C)C3CCC12C` (centres undefined), the Activity is 9.03 % dose (g of tissue)-1 in the series with Rattus norvegicus [1]; 0.57 % dose (g of tissue)-1 in the series with Rattus norvegicus [2]; 5.11 % dose (g of tissue)-1 with Rattus norvegicus [3]; 0.7 % dose (g of tissue)-1 in the series on Rattus norvegicus [4]; 16.19 % dose (g of tissue)-1 with Rattus norvegicus [5]; 1.02 % dose (g of tissue)-1 with Rattus norvegicus [6]. The values for the Activity with Rattus norvegicus [7] and in the series on Rattus norvegicus [8] were 1.68 % dose (g of tissue)-1 and 2.63 % dose (g of tissue)-1, respectively.
As to `CC(C)CCCC(C)C1CCC2C3CC=C4CC(OC(=O)c5ccccc5I)CCC4(C)C3CCC12C` (centres undefined), the Activity in the series with Rattus norvegicus [9] is 1.96 % dose (g of tissue)-1; in the series on Rattus norvegicus [1] it was 14.67 % dose (g of tissue)-1; with Rattus norvegicus [2], 0.44 % dose (g of tissue)-1; in the series on Rattus norvegicus [10], 0.21 % dose (g of tissue)-1; with Rattus norvegicus [3], 5.18 % dose (g of tissue)-1; in the series on Rattus norvegicus [4] it was 0.94 % dose (g of tissue)-1. In addition, the Activity in the series with Rattus norvegicus [5] is 13.68 % dose (g of tissue)-1; with Rattus norvegicus [6], 0.8 % dose (g of tissue)-1; in the series with Rattus norvegicus [11] it was 1.89 % dose (g of tissue)-1.
On to `CC(C)CCCC(C)C1CCC2C3CC=C4CC(OC(=O)CCc5ccc(I)cc5)CCC4(C)C3CCC12C` (centres undefined), for which the Activity was 67.52 % dose (g of tissue)-1 in the series on Rattus norvegicus [9]; 3.56 % dose (g of tissue)-1 in the series on Rattus norvegicus [1]; 0.13 % dose (g of tissue)-1 in the series on Rattus norvegicus [2]; 0.08 % dose (g of tissue)-1 with Rattus norvegicus [10]; 0.42 % dose (g of tissue)-1 in the series on Rattus norvegicus [3]; 0.5 % dose (g of tissue)-1 in the series on Rattus norvegicus [4]. Further, the values for the Activity in the series with Rattus norvegicus [5], in the series on Rattus norvegicus [6] and with Rattus norvegicus [11] were 1.35 % dose (g of tissue)-1, 0.16 % dose (g of tissue)-1 and 0.51 % dose (g of tissue)-1, respectively.
As to `CC(C)CCCC(C)C1CCC2C3CC=C4CC(OC(=O)c5cc(I)c(I)c(I)c5)CCC4(C)C3CCC12C` (centres undefined), the Activity is listed as 7.48 % dose (g of tissue)-1 with Rattus norvegicus [1]; 0.54 % dose (g of tissue)-1 with Rattus norvegicus [2]; 0.2 % dose (g of tissue)-1 in the series on Rattus norvegicus [10]; 4.8 % dose (g of tissue)-1 in the series on Rattus norvegicus [3]; 0.97 % dose (g of tissue)-1 with Rattus norvegicus [4]; 12.53 % dose (g of tissue)-1 with Rattus norvegicus [5]. The Activity in the series on Rattus norvegicus [6] is given as 1.01 % dose (g of tissue)-1; in the series on Rattus norvegicus [7], 2.98 % dose (g of tissue)-1; in the series on Rattus norvegicus [8] it was 6.06 % dose (g of tissue)-1.
For the compound `CC(C)CCCC(C)C1CCC2C3CC=C4CC(OC(=O)Cc5ccccc5I)CCC4(C)C3CCC12C` (centres undefined), the Activity in the series on Rattus norvegicus [9] is reported as 46.31 % dose (g of tissue)-1; in the series on Rattus norvegicus [1], 9.19 % dose (g of tissue)-1; in the series on Rattus norvegicus [2], 0.21 % dose (g of tissue)-1; in the series on Rattus norvegicus [10] it was 0.15 % dose (g of tissue)-1; in the series on Rattus norvegicus [3], 3.99 % dose (g of tissue)-1; in the series on Rattus norvegicus [4], 0.43 % dose (g of tissue)-1. Besides, the Activity with Rattus norvegicus [5] was 5.97 % dose (g of tissue)-1; with Rattus norvegicus [6] it was 0.29 % dose (g of tissue)-1; in the series on Rattus norvegicus [11], 1.31 % dose (g of tissue)-1.
For `CC(C)CCCC(C)C1CCC2C3CC=C4CC(OC(=O)c5ccc(I)cc5)CCC4(C)C3CCC12C` (centres undefined), the Activity is 6.92 % dose (g of tissue)-1 with Rattus norvegicus [9]; 0.2 % dose (g of tissue)-1 in the series on Rattus norvegicus [12]; 3.86 % dose (g of tissue)-1 in the series with Rattus norvegicus [1]; 0.11 % dose (g of tissue)-1 in the series with Rattus norvegicus [10]; 3.28 % dose (g of tissue)-1 in the series with Rattus norvegicus [3]; 0.94 % dose (g of tissue)-1 in the series on Rattus norvegicus [4]. Further, the Activity with Rattus norvegicus [5] was 6.21 % dose (g of tissue)-1; in the series on Rattus norvegicus [6], 0.36 % dose (g of tissue)-1; with Rattus norvegicus [11] it was 1.49 % dose (g of tissue)-1.
In the case of `CC(C)CCCC(C)C1CCC2C3CC=C4CC(OC(=O)Cc5ccc(I)cc5)CCC4(C)C3CCC12C` (centres undefined), the Activity is recorded as 27.09 % dose (g of tissue)-1 in the series with Rattus norvegicus [9]; 3.29 % dose (g of tissue)-1 in the series on Rattus norvegicus [1]; 1.02 % dose (g of tissue)-1 with Rattus norvegicus [2]; 0.33 % dose (g of tissue)-1 in the series with Rattus norvegicus [10]; 1.25 % dose (g of tissue)-1 with Rattus norvegicus [3]; 0.65 % dose (g of tissue)-1 in the series on Rattus norvegicus [4]. Further, the Activity with Rattus norvegicus [5] is recorded as 2.32 % dose (g of tissue)-1; with Rattus norvegicus [6], 1.88 % dose (g of tissue)-1; with Rattus norvegicus [11], 0.5 % dose (g of tissue)-1.
For the compound `CC(C)CCCC(C)C1CCC2C3CC=C4CC(OC(=O)Cc5cccc(I)c5)CCC4(C)C3CCC12C` (centres undefined), the Activity in the series on Rattus norvegicus [9] is recorded as 32.62 % dose (g of tissue)-1; in the series on Rattus norvegicus [1], 3.4 % dose (g of tissue)-1; with Rattus norvegicus [2], 0.14 % dose (g of tissue)-1; in the series on Rattus norvegicus [10], 0.11 % dose (g of tissue)-1; in the series on Rattus norvegicus [3], 2.11 % dose (g of tissue)-1; in the series with Rattus norvegicus [4], 0.27 % dose (g of tissue)-1. Moreover, the Activity is on record as 5.05 % dose (g of tissue)-1 with Rattus norvegicus [5], 0.24 % dose (g of tissue)-1 in the series on Rattus norvegicus [6] and 0.77 % dose (g of tissue)-1 with Rattus norvegicus [11].
For the compound `CC(C)CCCC(C)C1CCC2C3CC=C4CC(OC(=O)c5cccc(I)c5)CCC4(C)C3CCC12C` (centres undefined), the Activity with Rattus norvegicus [9] is reported as 7.3 % dose (g of tissue)-1; in the series with Rattus norvegicus [12], 0.3 % dose (g of tissue)-1; in the series with Rattus norvegicus [1], 12.76 % dose (g of tissue)-1; with Rattus norvegicus [10], 0.16 % dose (g of tissue)-1; in the series with Rattus norvegicus [3], 5.03 % dose (g of tissue)-1; with Rattus norvegicus [4], 0.46 % dose (g of tissue)-1. Moreover, the figures for the Activity in the series on Rattus norvegicus [5], with Rattus norvegicus [6] and in the series with Rattus norvegicus [11] were 15.7 % dose (g of tissue)-1, 0.55 % dose (g of tissue)-1 and 1.86 % dose (g of tissue)-1, respectively.
Turning to `CC(C)CCCC(C)C1CCC2C3CC=C4CC(OC(=O)CCCc5ccc(I)cc5)CCC4(C)C3CCC12C` (centres undefined), the Activity in the series with Rattus norvegicus [9] is on record as 30.09 % dose (g of tissue)-1; in the series on Rattus norvegicus [1], 1.94 % dose (g of tissue)-1; in the series with Rattus norvegicus [2], 0.87 % dose (g of tissue)-1; in the series with Rattus norvegicus [10], 0.25 % dose (g of tissue)-1; in the series on Rattus norvegicus [3] it was 0.36 % dose (g of tissue)-1; in the series with Rattus norvegicus [4] it was 0.4 % dose (g of tissue)-1. The Activity in the series with Rattus norvegicus [5] was 3.23 % dose (g of tissue)-1; with Rattus norvegicus [6], 1.51 % dose (g of tissue)-1; with Rattus norvegicus [11] it was 0.16 % dose (g of tissue)-1.
